Test results taken from ChEMBL document CHEMBL3232705, “Discovery of isoquinolinone indole acetic acids as antagonists of chemoattractant receptor homologous molecule expressed on Th2 cells (CRTH2) for the treatment of allergic inflammatory diseases” (J Med Chem, 2014).
The source made the active and inactive calls. The calls are words filed in the database; no cut-off is given here.

Experiments:
[1] = biological target: T1, Prostaglandin D2 receptor (Homo sapiens, UniProt Q13258); experiment: Binding affinity to DP1 receptor (unknown origin) by FRET assay
T1 sequence (Q13258 whole entry): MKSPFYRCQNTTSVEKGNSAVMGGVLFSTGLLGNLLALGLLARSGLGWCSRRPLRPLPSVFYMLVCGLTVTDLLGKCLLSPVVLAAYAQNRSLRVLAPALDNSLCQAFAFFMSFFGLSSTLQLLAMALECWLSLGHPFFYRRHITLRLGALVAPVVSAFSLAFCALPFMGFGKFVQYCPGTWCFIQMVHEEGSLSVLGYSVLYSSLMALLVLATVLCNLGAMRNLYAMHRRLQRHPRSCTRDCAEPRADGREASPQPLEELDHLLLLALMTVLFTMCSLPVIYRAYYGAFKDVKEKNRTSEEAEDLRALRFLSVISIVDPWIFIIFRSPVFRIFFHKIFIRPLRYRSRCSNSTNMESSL

[2] = biological target: T2, Prostaglandin D2 receptor 2 (Homo sapiens, UniProt Q9Y5Y4); experiment: Binding affinity to human CRTH2 receptor
T2 sequence (Q9Y5Y4 whole entry): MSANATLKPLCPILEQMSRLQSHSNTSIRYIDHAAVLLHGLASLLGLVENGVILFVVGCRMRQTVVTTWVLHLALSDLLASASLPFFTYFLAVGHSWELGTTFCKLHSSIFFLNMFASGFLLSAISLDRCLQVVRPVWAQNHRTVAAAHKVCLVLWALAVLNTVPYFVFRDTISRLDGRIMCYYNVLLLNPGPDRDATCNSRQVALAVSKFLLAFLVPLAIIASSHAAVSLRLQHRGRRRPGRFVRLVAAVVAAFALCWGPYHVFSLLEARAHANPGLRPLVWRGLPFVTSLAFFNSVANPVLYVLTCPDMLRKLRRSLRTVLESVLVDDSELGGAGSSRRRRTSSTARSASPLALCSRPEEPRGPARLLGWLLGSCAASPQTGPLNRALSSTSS
Summary of the method: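 Competitive binding assay at human CRTH2, measuring displacement of tritium-labeled PGD2 by test compound; IC50 derived.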

[3] = biological target: Voltage-gated inwardly rectifying potassium channel KCNH2 (Homo sapiens, UniProt Q12809); experiment: Inhibition of human ERG channel at 33 uM
Sequence of Voltage-gated inwardly rectifying potassium channel KCNH2 (Q12809 whole entry): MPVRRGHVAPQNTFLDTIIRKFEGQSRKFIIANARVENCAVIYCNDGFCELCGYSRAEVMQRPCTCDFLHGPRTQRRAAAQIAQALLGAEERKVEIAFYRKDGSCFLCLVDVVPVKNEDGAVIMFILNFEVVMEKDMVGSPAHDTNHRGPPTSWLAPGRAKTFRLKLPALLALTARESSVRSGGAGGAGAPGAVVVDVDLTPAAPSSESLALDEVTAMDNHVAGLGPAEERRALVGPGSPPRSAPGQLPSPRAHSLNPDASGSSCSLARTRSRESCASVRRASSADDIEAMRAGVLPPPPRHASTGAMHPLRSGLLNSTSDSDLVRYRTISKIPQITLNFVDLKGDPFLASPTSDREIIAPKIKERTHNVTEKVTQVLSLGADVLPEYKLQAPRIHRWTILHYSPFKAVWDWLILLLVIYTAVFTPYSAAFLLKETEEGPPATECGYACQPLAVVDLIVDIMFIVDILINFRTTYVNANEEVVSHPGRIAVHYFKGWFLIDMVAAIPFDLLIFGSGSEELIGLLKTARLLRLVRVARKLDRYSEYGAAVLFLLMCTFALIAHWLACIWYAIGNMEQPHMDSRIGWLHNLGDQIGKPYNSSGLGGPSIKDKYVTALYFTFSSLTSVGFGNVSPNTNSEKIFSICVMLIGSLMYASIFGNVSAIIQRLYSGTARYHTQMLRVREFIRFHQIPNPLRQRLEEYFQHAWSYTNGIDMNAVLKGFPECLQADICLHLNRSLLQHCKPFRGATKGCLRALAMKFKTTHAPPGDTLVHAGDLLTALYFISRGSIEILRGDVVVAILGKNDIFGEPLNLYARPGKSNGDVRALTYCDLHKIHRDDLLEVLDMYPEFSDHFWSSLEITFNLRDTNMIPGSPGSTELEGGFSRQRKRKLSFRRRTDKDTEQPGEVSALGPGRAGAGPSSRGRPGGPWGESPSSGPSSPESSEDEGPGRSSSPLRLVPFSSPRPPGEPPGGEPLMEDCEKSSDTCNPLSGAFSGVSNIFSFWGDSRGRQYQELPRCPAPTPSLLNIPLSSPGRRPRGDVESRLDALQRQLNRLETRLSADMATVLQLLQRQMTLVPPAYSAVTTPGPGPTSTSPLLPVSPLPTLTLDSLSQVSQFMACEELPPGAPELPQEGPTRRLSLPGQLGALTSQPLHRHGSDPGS

Cavia porcellus = experiment: Antiallergic activity in ovalbumin-induced allergic lung inflammation Hartley guinea pig model assessed as total cellularity in bronchoalveolar lavage fluid at 20 mg/kg, po administered 1 hr before and 6 hrs after ovalbumin challenge measured after 24 hrs; type: functional, organism-based; parameters: dose 20 mg/kg
Summary of the method: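 Female Hartley guinea pigs (375–425 g) sensitized ip on days 1 and 5 with 100 μg OVA plus 100 mg aluminum hydroxide in PBS, then challenged on day 15 with aerosolized 0.01% OVA for 60 min. Dosed orally 1 h before and 6 h after challenge; vehicle was Tween 80 in cherry syrup. On day 16, lungs lavaged with 2 × 10 mL PBS. Total cells counted by hemocytometer; differentials from stained cytospins. Unpaired t test.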

Mus musculus = experiment: Antiallergic activity in house dust mite-induced allergic airway disease BALB/c mouse model assessed as reduction in eosinophil level in bronchoalveolar lavage fluid at 40 mg/kg, po after 72 hrs of HDM challenge; type: functional, organism-based; parameters: dose 40 mg/kg; conditions: Lung
Summary of the method: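 BALB/c mice given house dust mite intratracheally via a catheter passed through the vocal cords. Test article 40 mg/kg orally once daily; dexamethasone 1 mg/kg ip once daily as reference. Total and differential BAL cells (eosinophils, macrophages, lymphocytes, neutrophils) counted 72 h after HDM challenge. Mean ± SEM, Mann–Whitney U test.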

[4] = Oral bioavailability in monkey at 10 mg/kg; type: ADME, organism-based, Macaca mulatta; conditions: rhesus monkey, in vivo
[5] = Volume of distribution at steady state in monkey at 2 mg/kg, iv; type: ADME, organism-based, Macaca mulatta; parameters: dose 2 mg/kg, route intravenous; conditions: rhesus monkey, in vivo, read-out: Vdss
[6] = Half life in monkey at 2 mg/kg, iv; type: ADME, organism-based, Macaca mulatta; parameters: dose 2 mg/kg, route intravenous; conditions: rhesus monkey, in vivo
Summary of the method: (§1)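 Single intravenous dose of 2 mg/kg and single oral dose of 10 mg/kg, given separately, in rat, dog and monkey. Clearance and half-life taken from the iv arm; Cmax from the oral arm.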

[7] = Clearance in monkey at 2 mg/kg, iv; type: ADME, organism-based, Macaca mulatta; parameters: dose 2 mg/kg, route intravenous; conditions: rhesus monkey, in vivo; summary of the method: as §1

Cc1c(-c2cn(C(C)C)c(=O)c3ccccc23)c2cc(F)ccc2n1CC(=O)O
IC50 [1]: 16 µM
IC50 [2]: 0.0014 µM
inhibition (INH) [3]: Not Active
inhibition (Cavia porcellus): Active
inhibition (Mus musculus): Active
bioavailability [4]: 69%
Vd [5]: 0.95 L/kg
half-life [6]: 4.1 h
clearance [7]: 6.1 mL/min/kg
